Converted amounts (≈) assume the structure as drawn.
Assays:
[1] = Toxicity in Plasmodium berghei infected ICR mice (Mus musculus) dosed intraperitoneally once daily for 4 days by Thompson test; assay type: organism-based; settings: in vivo, ip
[2] = Therapeutic index, ratio of MTD for Plasmodium berghei infected ICR mice (Mus musculus) to MCD for Plasmodium berghei; settings: read-out: TI
Plasmodium falciparum = test: Antiplasmodial activity after 48 hrs against chloroquine-resistant Plasmodium falciparum W2 in human erythrocytes by [3H]hypoxanthine uptake; assay type: functional, organism-based
In short: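 Chloroquine-resistant W2 P. falciparum grown in RPMI 1640 with 6% human erythrocytes and 10% human serum, under 5% CO2, 5% O2, 90% N2 at 37°C. Sensitivity tested by semi-automated micro-dilution. [3H]hypoxanthine incorporation measured across compound concentrations, and IC50 derived from it.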

Plasmodium berghei = test: Antimalarial activity against Plasmodium berghei infected ICR mice (Mus musculus) daily oral or subcutaneous dose for 8 days by Thompson test; settings: for ED50: Plasmodium berghei, po or sc, 192 h

| Structure (SMILES) | MTD at 96 h [1] [mg/kg] | selectivity ratio [2] | IC50 (Plasmodium falciparum) [ng/mL] | MCD (Plasmodium berghei) [mg/kg] | ED50 (Plasmodium berghei) [mg/kg] |
| --- | --- | --- | --- | --- | --- |
| O=C(C[C@H]1NCC[C@@H]1O)Cn1cnc2ncccc2c1=O | 439 | 74 | 0.34 (≈ 1.18 nM) | 5.9 | 1.3 |
| O=C(C[C@H]1NCC[C@@H]1O)Cn1cnc2ccncc2c1=O | 310 | 107 | 0.14 (≈ 0.486 nM) | 2.9 | 0.49 |
| O=C(C[C@H]1NCC[C@@H]1O)Cn1cnc2ccc(F)c(F)c2c1=O | 379 | 43 | 0.4 (≈ 1.24 nM) | 8.9 | 1.7 |
| O=C(C[C@H]1NCC[C@@H]1O)Cn1cnc2cccc(F)c2c1=O | 399 | 56 | 0.29 (≈ 0.95 nM) | 7.1 | 1 |
| O=C(C[C@H]1NCC[C@@H]1O)Cn1cnc2cccc(C(F)(F)F)c2c1=O | 335 | 71 | 0.23 (≈ 0.647 nM) | 4.7 | 0.74 |
| COc1ccc2c(=O)n(CC(=O)C[C@H]3NCC[C@@H]3O)cnc2c1 | 55 | 10 | 0.62 (≈ 1.95 nM) | 5.6 | 1.7 |
| O=C(C[C@H]1NCC[C@@H]1O)Cn1cnc2ccc(C(F)(F)F)cc2c1=O | 440 | 56 | 0.28 (≈ 0.788 nM) | 7.9 | 1.5 |
| CCN(CC)CCCC(C)Nc1ccnc2cc(Cl)ccc12 (stereo not drawn) [CHLOROQUINE] | 240 |  |  | 40 | 4.5 |
| O=C(C[C@H]1NCC[C@@H]1O)Cn1cnc2ccc(F)cc2c1=O | 425 | 63 | 0.26 (≈ 0.852 nM) | 6.8 | 1.1 |
| CC(C)(C)c1cccc2ncn(CC(=O)C[C@H]3NCC[C@@H]3O)c(=O)c12 | 429 | 11 | 2.9 (≈ 8.44 nM) | 39 | 8.7 |
| O=C(C[C@H]1NCC[C@@H]1OCc1ccccc1)Cn1cnc2cccc(C(F)(F)F)c2c1=O | 88 | 128 | 0.19 (≈ 0.427 nM) | 0.69 | 0.12 |
| O=C(C[C@H]1NCC[C@@H]1O)Cn1cnc2cnccc2c1=O | 338 | 51 | 0.31 (≈ 1.08 nM) | 6.6 | 1.2 |
| O=C(C[C@@H]1NCCC[C@H]1O)Cn1cnc2ccccc2c1=O [FEBRIFUGINE] | 35 | 3 | 0.76 (≈ 2.52 nM) | 12 | 2.3 |
| COc1cccc2c(=O)n(CC(=O)C[C@H]3NCC[C@@H]3O)cnc12 | 51 | 10 | 0.57 (≈ 1.8 nM) | 4.9 | 1.5 |
| O=C(C[C@H]1NCC[C@@H]1O)Cn1cnc2ccccc2c1=O | 144 | 17 | 0.56 (≈ 1.95 nM) | 8.4 | 1.6 |
| CC(C)(C)c1ccc2ncn(CC(=O)C[C@H]3NCC[C@@H]3O)c(=O)c2c1 | 504 | 12 | 3.4 (≈ 9.9 nM) | 42 | 10 |
| O=C(C[C@H]1NCC[C@@H]1O)Cn1cnc2cccnc2c1=O | 345 | 111 | 0.12 (≈ 0.416 nM) | 3.1 | 0.44 |
| O=C(C[C@H]1NCC[C@@H]1OCc1ccccc1)Cn1cnc2cccnc2c1=O | 102 | 132 | 0.14 (≈ 0.37 nM) | 0.77 | 0.14 |

From ChEMBL document CHEMBL1152949, “Synthesis and biological evaluation of febrifugine analogues as potential antimalarial agents” (Bioorg Med Chem, 2009)
